A selection: hits, their analogues and other compounds. The true share with any hit is near 1.4%.
T cell modulator = modulates CD8 T cell binding to vesicles; 2C CD8+ T cell-vesicle binding, flow cytometry; active compounds read low; response (vesicle binding), % at 7 µM; AID 2052; 0.068% of 330,000 active;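 active = response, share of CD8 T cells binding vesicles, and their 90th percentile fluorescence all below set limits, cut at about 80% in these data, passing the limit was not always enough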;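 also: values below 100% mean blocked vesicle binding to the CD8+ T cells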
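Benchmarks: naked versus QL9-loaded vesicles / Assay system: purified 2C TCR transgenic mouse naive CD8+ T cells / Technique: high-throughput flow cytometry with anti-B7-1 and anti-CD8 staining / Timing: Cell–vesicle co-incubation 1.5 h at 37 °C, staining 20 min on ice / Read-out: percent CD8+ FL2 mean versus row control / Probe or stimulus: QL9-loaded Drosophila micro-vesicles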
Myeloid diff 2 = compounds promoting myeloid differentiation; 1% of 360,000 active; ER-HoxA9 myeloid progenitors, lysozyme-GFP differentiation, flow cytometry; AID 624256; calls only at 10 µM;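 active = normalized GFP-positive differentiation at or above the plate's own cutoff, the solvent-only control mean plus 3 SD; inconclusive = no clear call, values can overlap the other calls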;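 also: cells exposed to compound for four days before flow analysis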
Casp6 inh = caspase-6 (human) enzyme inhibition. P55212. inhibition, % at 12.5 µM. 0.53% of 350,000 active. purified caspase-6, Z-VEID-R110 cleavage fluorescence;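 active = mean inhibition across replicates at least about 35%, with every replicate also reaching that limit, limit read from the data; inconclusive = only one of the two criteria met; inactive = neither criterion met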;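 also: 0% = median of neutral control wells and 100% = no fluorescence left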
Target sequence (P55212 24-179 limits assumed): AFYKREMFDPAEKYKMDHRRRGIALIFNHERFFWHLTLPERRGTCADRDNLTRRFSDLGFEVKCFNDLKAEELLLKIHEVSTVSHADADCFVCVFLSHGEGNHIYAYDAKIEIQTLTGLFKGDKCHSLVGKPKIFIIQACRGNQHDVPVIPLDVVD
Target sequence (P55212 194-293 limits assumed): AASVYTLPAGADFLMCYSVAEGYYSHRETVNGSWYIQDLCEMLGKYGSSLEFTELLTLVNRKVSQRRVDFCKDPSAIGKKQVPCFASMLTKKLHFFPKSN
Vif inh = blocks HIV Vif function. HEK293T cells, Vif self-association by quenched fluorescence, imaging, 24 h. inhibition, % at 7.49 µM. 0.35% of 340,000 active. AID 602346; in the data active = inhibition above about 50%, passing the limit was not always enough; inconclusive = no clear call, values can overlap the other calls; inactive = below about 31%
Myeloid diff = myeloid differentiation induction | ER-HoxA9 myeloid progenitors, GFP/Mac1 double-positive flow | calls only | shares compounds with Myeloid diff 2 | 2% of 2,300 active;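 active = share of green or green-and-red cells above 9 and 9% in run 1 or 4 and 3% in run 2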
GFP autofluor = flagged as fluorescent in myeloid differentiation counter-screen. AID 651707. 7.4% of 2,300 active. shares compounds with Myeloid diff 2. ER-HoxA9 myeloid progenitors, no estrogen, GFP autofluorescence flow cytometry; vehicle wells 0%, positive control 100%. fluorescence response, % (no concentration beside the values);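 active = over 5% cells positive for green fluorescent reporter, or over 2% positive for both it and APC stain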;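 also: range taken on the double positive population between DMSO and positive control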
Active calls of the source: *; i = inactive; ? = inconclusive; . = no result shown; + = active, no number; ! = not confirmed by another sample.

SMILES	T cell modulator	Myeloid diff 2	Casp6 inh	Vif inh	Myeloid diff	GFP autofluor
CCOc1ccc(OCCN2C(=O)c3ccccc3C2=O)cc1	337	i	-4	-10	.	.
CC(=O)N1c2ccc3ccccc3c2C(C)CC12CCCCC2 (centres undefined)	175	i	.	-37	.	.
Cc1cc(S(=O)(=O)N(Cc2ccccc2F)C2CC2)ccc1-n1cnnn1	278	i	.	-10	i	0
COc1ccc(NC(=S)N(CCCN2CCCC2)Cc2cccn2Cc2ccc(Cl)cc2)cc1Cl	282	i	-31	-3	.	.
Cc1nnc(SCCn2c(N(C)Cc3ccccc3)nc3c2c(=O)[nH]c(=O)n3C)s1	522	+	0	62*	i	0
S=c1[nH]nc(-c2cc(-c3ccccc3)n[nH]2)n1/N=C/C=C/c1ccco1	i	i	11	0	.	.
CO[C@H]1CN(C)C(=O)c2ccc(NC(C)=O)cc2OC[C@H](C)N(CC2CC2)C[C@H]1C	.	.	3	.	.	.
C[C@@H]1CN([C@@H](C)CO)C(=O)Cc2cc(NC(=O)Cn3cnnn3)ccc2O[C@H]1CN(C)C	.	.	2	.	.	.
CCC(=O)Nc1cccc(NC(=O)c2ccccc2Cl)c1	124	i	1	-3	i	0
Cc1cc(N2CCN(c3nc4ccccc4s3)CC2)n2ncnc2n1	189	i	.	-7	i	1
C[C@H](O)C#Cc1cnc2c(c1)C(=O)N([C@H](C)CO)C[C@@H](C)[C@H](CN(C)C(=O)CC1CC1)O2	.	.	2	.	.	.
N#Cc1c(-c2ccccc2)nc(SCC(=O)NC2CCCCC2)[nH]c1=O	312	i	-1	-9	.	.
O=[N+]([O-])c1ccc(/C=C/c2nc3ccc([N+](=O)[O-])cc3[nH]2)cc1	312	+	0	-8	i	0
CC1(C)C2CCC1(C)C(SC(=N)N)C2 (centres undefined)	.	i	-1	1	i	0
O=C(C[C@H]1CC[C@@H](NC(=O)Nc2ccccc2)[C@H](CO)O1)NCc1cccc(F)c1	.	.	-1	.	.	.
COc1cccc(/C=N/NC(=S)Nc2cccnc2)c1	626	i	-2	12	.	.
COc1cc(C(=O)NC2CC3CCCC(C2)N3Cc2ccccc2)cc(OC)c1OC (centres undefined)	391	i	-6	2	.	.
C[C@H](CO)N1C[C@H](C)[C@@H](CN(C)S(=O)(=O)c2ccc(F)cc2)Oc2ccc(NC(=O)C3CCCCC3)cc2C1=O	358	i	0	-4	i	0
COc1cccc(Nc2nc(N)nc(CCl)n2)c1	607	i	0	1	.	.
N=C(N)SCc1nc2ccccc2c(=O)n1-c1ccccc1	396	+!	10	-1	i	2
Cc1ccc(S(=O)(=O)NCC[C@@H]2CC[C@H](NS(=O)(=O)c3ccccc3Cl)[C@@H](CO)O2)cc1	.	.	2	.	.	.
NC(=N\N=Cc1ccccc1)/C(N)=N/N=Cc1ccccc1	.	i	4	?	.	.
Cn1c(C(=O)NCC2CCCO2)cc2c(=O)[nH]c3ccccc3c21 (centres undefined)	740	i	.	1	i	1
NC(=O)c1ccc(-n2nnnc2Oc2ccccc2)cc1	402	i	-2	-6	.	.
O=C(C[C@@H]1CC[C@H]2[C@@H](COC[C@H](O)CN2Cc2ccccc2)O1)N[C@@H]1CCN(Cc2ccccc2)C1	.	.	-1	.	.	.
SMILES	T cell modulator	Myeloid diff 2	Casp6 inh	Vif inh	Myeloid diff	GFP autofluor
Cc1ccc(NC(=O)CN(C)C(=O)c2cc(-c3ccco3)nc3ccccc23)cc1	434	i	4	5	i	0
COc1cccc(OCCNC(=O)c2cc([N+](=O)[O-])cc([N+](=O)[O-])c2)c1	285	+	2	-3	.	.
Cc1nc(N)c(C#N)c(-c2cccnc2)c1C	597	+	.	0	i	0
NC(=O)N/N=C/c1ccc([N+](=O)[O-])o1	378	i	13	-4	.	.
Cc1noc(C)c1NC(=O)N(C)C[C@@H]1Oc2ccc(NC(=O)Nc3cccc4ccccc34)cc2C(=O)N([C@@H](C)CO)C[C@@H]1C	.	.	2	.	.	.
COc1cc(NC(=O)COC(=O)/C=C/c2ccccc2Cl)cc(OC)c1	393	i	.	0	i	0
Cc1cc2cc(C(c3nnnn3CC3CCCO3)N3CCCc4ccccc43)c(=O)[nH]c2cc1C (centres undefined)	.	i	.	4	i	0
O=C(Nc1cccc(-c2nnc(-c3ccco3)o2)c1)c1ccccc1	131	i	-2	-5	.	.
Cc1ccc(NC(=S)N(CCCN2CCCC2)Cc2cccn2Cc2ccc(Cl)cc2)cc1C	139	i	-48	-3	.	.
Cn1c(N)c(C(=O)COC(=O)c2ccccc2C(=O)c2ccc(Cl)cc2)c(=O)n(C)c1=O	373	i	-2	-14	i	1
C[C@@H]1CN([C@H](C)CO)C(=O)c2cc(NC(=O)CCC(F)(F)F)ccc2O[C@@H](C)CCCCO[C@@H]1CN(C)C(=O)c1ccccc1	.	.	0	.	.	.
COc1ccccc1OCC(=O)Nc1sc2c(c1C(N)=O)CCC2	197	i	29	-1	.	.
N#CCC(=O)Nc1ccc(C(=O)OC(C(=O)Nc2cc(C(F)(F)F)ccc2Cl)c2ccccc2)cc1 (centres undefined)	175	+	-3	-12	i	1
CCCc1ccc(OCc2ccc(C(=O)NN)o2)c(OC)c1	203	+	0	-8	i	0
COc1ccc2c3c(n(C)c2c1)[C@H](CO)N(CC1CCOCC1)CC31CN(C(=O)Nc2ccccc2)C1	.	.	-2	.	.	.
C[C@H](CO)N1C[C@H](C)[C@H](CN(C)C(=O)Nc2ccccc2)Oc2ccc(N(C)C)cc2CC1=O	.	.	6	.	.	.
O=C(CSc1nnc(CNC(=O)c2ccco2)o1)Nc1cccc(Cl)c1	424	+	4	-3	i	0
COc1ccc(/C=C(\C#N)C(=O)NCCc2ccccc2)cc1OCc1ccccc1	228	i	5	1	.	.
CCNC(=O)C[C@@H]1CC[C@H]2[C@H](COc3ccc(NC(=O)c4ccccc4)cc3C(=O)N2C)O1	.	.	0	.	.	.
CC(=O)N1CN(C2CCCC2)Cc2c1sc1c2CCCC1	204	i	.	-4	i	0
Cc1cc[n+](CC(=O)c2cccs2)cc1	160	i	-16	0	.	.
